According to ChEMBL document CHEMBL4002589, “Tri- and Tetrasubstituted Pyridinylimidazoles as Covalent Inhibitors of c-Jun N-Terminal Kinase 3” (J Med Chem, 2017):
Active and inactive are the calls of the source. No cut-off for these calls is given here.

Columns and labels:
[1] = biological target: Mitogen-activated protein kinase 10 (Homo sapiens, UniProt P53779); experiment: Inhibition of recombinant 6x-His-tagged JNK3 (39 to 402 residues) (unknown origin) expressed in Escherichia coli BL21(DE3) assessed as reduction in ATF2 phosphorylation measured after 50 mins by ELISA
[2] = biological target: Mitogen-activated protein kinase 14 (Homo sapiens, UniProt Q16539); experiment: Inhibition of GST-His tagged human p38alpha expressed in Escherichia coli assessed as reduction in ATF2 phosphorylation measured after 60 mins by ELISA
Method in brief: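 ELISA kinase assays run in parallel for JNK3 and p38α, with 60 min incubation. IC50 values are the mean of three experiments.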

[3] = biological target: Angiopoietin-1 receptor (Homo sapiens) (UniProt Q02763); experiment: Inhibition of human wild type C-terminal GST-His-tagged TIE2 expressed in Sf9 cells assessed as residual activity at 0.5 uM relative to control
Method in brief: (§1)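 Each inhibitor is tested at a single concentration, 1 µM or 0.5 µM depending on the compound. Results are reported as residual kinase activity.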

[4] = biological target: MAP kinase-activated protein kinase 2 (Homo sapiens) (UniProt P49137); experiment: Inhibition of human MAPKAPK2 expressed in Sf9 cells assessed as residual activity at 0.5 uM relative to control; method in brief: as §1
[5] = biological target: Casein kinase I isoform delta (Homo sapiens) (UniProt P48730); experiment: Inhibition of CK1 delta (unknown origin) assessed as residual activity at 0.5 uM; method in brief: as §1
[6] = Drug metabolism in human liver microsomes at 100 uM preincubated with NADPH regenerating system for 5 mins followed by addition of liver microsomes measured after 180 mins by LC-MS analysis; assay type: ADME, microsome; conditions: read-out: Drug metabolism
[7] = system: Mitogen-activated protein kinase 10 (Homo sapiens), P53779 [C154A]; experiment: Covalent binding affinity to JNK3 C154A mutant (unknown origin) at 5 molar excess after 1 hr by LC-muESI-QTOF mass spectrometry
Method in brief: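 Intact-protein mass spectrometry with a JNK3 mutant carrying Cys-154→Ala. Inhibitor is incubated with the protein. Unbound and reversibly bound ligand are removed by chromatography and by a high declustering potential before ionization. The protein is then analysed by LC-µESI-QTOF to look for a mass shift from a covalent adduct.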

[8] = Glutathione reactivity at 10 uM after 54 mins in presence of 5 mM GSH by HPLC method
Method in brief: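 Test compound (10 µM) is incubated with glutathione (5 mM) under conditions like those of the kinase activity assay (max. concentration 10 µM, 54 min, 37°C).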

Sequence of Mitogen-activated protein kinase 14 (Q16539 whole entry): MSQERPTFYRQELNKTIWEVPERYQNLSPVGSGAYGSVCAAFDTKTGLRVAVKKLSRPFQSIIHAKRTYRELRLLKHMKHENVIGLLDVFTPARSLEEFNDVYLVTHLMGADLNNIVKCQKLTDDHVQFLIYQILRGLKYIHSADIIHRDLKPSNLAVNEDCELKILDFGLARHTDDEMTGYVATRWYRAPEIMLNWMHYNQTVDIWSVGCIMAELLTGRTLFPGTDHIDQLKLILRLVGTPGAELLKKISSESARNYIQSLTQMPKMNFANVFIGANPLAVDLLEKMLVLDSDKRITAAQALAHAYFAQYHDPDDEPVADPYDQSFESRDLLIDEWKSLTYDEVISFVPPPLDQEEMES
Sequence of Mitogen-activated protein kinase 10 (P53779 whole entry, the tested form may be a part): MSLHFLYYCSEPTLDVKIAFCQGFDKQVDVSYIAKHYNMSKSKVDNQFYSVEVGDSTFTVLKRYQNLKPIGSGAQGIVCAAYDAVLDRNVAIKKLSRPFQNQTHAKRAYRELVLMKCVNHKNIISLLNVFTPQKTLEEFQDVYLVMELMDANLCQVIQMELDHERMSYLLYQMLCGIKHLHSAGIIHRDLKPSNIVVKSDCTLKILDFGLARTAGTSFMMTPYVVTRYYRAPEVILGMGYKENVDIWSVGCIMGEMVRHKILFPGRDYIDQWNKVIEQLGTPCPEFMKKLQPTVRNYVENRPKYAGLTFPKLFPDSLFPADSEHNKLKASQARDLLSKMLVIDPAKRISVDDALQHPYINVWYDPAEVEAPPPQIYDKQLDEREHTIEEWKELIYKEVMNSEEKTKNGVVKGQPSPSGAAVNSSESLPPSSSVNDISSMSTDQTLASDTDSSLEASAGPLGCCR
Sequence of Mitogen-activated protein kinase 10 (Homo sapiens), P53779 [C154A] (P53779 whole entry C154A): as the sequence (P53779 whole entry, the tested form may be a part) above, with C154A counted along it
Sequence of MAP kinase-activated protein kinase 2 (Homo sapiens) (P49137 whole entry, looked up, canonical isoform): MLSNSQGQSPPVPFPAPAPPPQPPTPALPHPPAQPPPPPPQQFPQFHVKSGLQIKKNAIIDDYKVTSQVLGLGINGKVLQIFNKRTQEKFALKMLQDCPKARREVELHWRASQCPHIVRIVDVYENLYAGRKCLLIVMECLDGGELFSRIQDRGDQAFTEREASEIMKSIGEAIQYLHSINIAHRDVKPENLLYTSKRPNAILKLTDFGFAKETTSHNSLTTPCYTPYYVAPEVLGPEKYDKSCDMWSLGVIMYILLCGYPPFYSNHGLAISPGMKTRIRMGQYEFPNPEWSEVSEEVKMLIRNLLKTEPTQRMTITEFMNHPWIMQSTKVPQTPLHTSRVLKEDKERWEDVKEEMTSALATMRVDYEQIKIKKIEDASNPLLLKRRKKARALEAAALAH
Sequence of Casein kinase I isoform delta (Homo sapiens) (P48730 whole entry, looked up, canonical isoform): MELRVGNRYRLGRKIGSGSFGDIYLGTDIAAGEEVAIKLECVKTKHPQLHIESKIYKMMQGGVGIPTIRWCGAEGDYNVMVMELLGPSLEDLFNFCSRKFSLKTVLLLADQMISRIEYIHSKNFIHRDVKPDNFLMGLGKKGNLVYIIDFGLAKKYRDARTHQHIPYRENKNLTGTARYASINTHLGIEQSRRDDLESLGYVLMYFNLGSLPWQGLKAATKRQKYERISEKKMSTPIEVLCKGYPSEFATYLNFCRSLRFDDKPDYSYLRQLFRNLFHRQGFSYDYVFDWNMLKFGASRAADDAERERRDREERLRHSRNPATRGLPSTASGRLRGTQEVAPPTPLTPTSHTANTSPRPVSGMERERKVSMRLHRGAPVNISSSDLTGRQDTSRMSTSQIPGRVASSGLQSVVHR
Sequence of Angiopoietin-1 receptor (Homo sapiens) (Q02763 whole entry): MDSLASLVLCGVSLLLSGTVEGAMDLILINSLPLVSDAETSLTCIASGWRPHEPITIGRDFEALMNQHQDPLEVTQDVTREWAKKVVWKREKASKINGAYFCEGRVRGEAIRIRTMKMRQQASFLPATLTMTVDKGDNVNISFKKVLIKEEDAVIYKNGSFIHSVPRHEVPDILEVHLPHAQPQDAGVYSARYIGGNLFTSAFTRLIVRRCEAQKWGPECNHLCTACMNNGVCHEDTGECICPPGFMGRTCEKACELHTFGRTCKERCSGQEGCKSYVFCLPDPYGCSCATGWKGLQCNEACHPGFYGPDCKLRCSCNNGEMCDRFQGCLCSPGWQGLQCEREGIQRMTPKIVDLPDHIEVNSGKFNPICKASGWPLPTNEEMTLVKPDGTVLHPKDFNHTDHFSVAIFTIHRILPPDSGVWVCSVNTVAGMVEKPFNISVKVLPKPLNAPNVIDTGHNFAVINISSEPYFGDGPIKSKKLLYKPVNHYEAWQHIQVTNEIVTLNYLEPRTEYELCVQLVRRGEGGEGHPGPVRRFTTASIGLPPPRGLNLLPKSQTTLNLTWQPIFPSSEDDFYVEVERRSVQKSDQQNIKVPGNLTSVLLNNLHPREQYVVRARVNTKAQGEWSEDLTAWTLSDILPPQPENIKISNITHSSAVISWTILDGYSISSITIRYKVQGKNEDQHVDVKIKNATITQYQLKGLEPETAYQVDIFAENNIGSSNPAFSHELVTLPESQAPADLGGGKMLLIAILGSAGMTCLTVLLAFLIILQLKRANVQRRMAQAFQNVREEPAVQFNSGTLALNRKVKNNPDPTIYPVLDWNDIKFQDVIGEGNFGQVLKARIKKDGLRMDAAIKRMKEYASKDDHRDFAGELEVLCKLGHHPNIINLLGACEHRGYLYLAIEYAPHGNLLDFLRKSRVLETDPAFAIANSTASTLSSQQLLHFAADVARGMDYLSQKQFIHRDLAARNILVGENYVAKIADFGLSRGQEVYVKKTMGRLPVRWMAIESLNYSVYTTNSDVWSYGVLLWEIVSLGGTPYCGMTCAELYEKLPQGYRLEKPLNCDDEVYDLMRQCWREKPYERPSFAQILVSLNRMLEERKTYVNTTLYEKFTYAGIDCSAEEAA

| IC50 [1] [nM] | IC50 [2] [nM] | Structure (SMILES) | further results |
| --- | --- | --- | --- |
| 253 | > 10000 | CCC(=O)Nc1cccc(C(=O)Nc2ccc(Nc3cc(-c4[nH]c(SC)nc4C)ccn3)cc2)c1 | – |
| 0.3 | 36 | C=CC(=O)Nc1cccc(C(=O)Nc2ccc(Nc3cc(-c4c(-c5ccc(F)cc5)nc(SC)n4C)ccn3)cc2)c1 | Activity [3]: 30 to 50%; Activity [4]: 30 to 50%; Activity [5]: 30 to 50%; metabolised at 3 h, 100 µM [6]: 13%; Activity [7]: inactive; Drug metabolism [8]: Metabolite detected |
| 3 | 3 | C=CC(=O)Nc1ccc(C(=O)Nc2ccc(Nc3cc(-c4[nH]c(SC)nc4-c4ccc(F)cc4)ccn3)cc2)cc1 | – |
| 10 | 47 | C=CC(=O)Nc1ccc(C(=O)Nc2ccc(Nc3cc(-c4c(-c5ccc(F)cc5)nc(SC)n4C)ccn3)cc2)cc1 | Activity [7]: inactive |
| 4 | 26 | C=CC(=O)Nc1ccc(C(=O)Nc2cccc(Nc3cc(-c4c(-c5ccc(F)cc5)nc(SC)n4C)ccn3)c2)cc1 | – |
| 200 | 5920 | C=CC(=O)Nc1ccc(C(=O)Nc2ccc(Nc3cc(-c4[nH]c(SC)nc4C)ccn3)cc2)cc1 | – |
| 0.6 | 0.8 | C=CC(=O)Nc1cccc(C(=O)Nc2ccc(Nc3cc(-c4[nH]c(SC)nc4-c4ccc(F)cc4)ccn3)cc2)c1 | – |

The next lines start with the compound.

| Structure (SMILES) | IC50 [1] [nM] | IC50 [2] [nM] | further results |
| --- | --- | --- | --- |
| C=CC(=O)Nc1cccc(C(=O)Nc2ccc(Nc3cc(-c4c(-c5ccc(F)cc5)nc(SC)n4C)ccn3)cc2)c1C | 2 | 2 | – |
| C=CC(=O)Nc1cccc(C(=O)Nc2cccc(Nc3cc(-c4c(-c5ccc(F)cc5)nc(SC)n4C)ccn3)c2)c1 | 3 | 217 | – |
| CCC(=O)Nc1ccc(C(=O)Nc2ccc(Nc3cc(-c4c(-c5ccc(F)cc5)nc(SC)n4C)ccn3)c(C)c2)cc1 | 25 | 22 | – |
| C=CC(=O)Nc1cccc(C(=O)Nc2cccc(Nc3cc(-c4c(-c5ccc(F)cc5)nc(SC)n4C)ccn3)c2)c1C | 3 | 100 | – |
| CCC(=O)Nc1cccc(C(=O)Nc2ccc(Nc3cc(-c4c(-c5ccc(F)cc5)nc(SC)n4C)ccn3)cc2)c1 | 23 | 126 | – |
| CSc1nc(-c2ccc(F)cc2)c(-c2ccnc(Nc3ccc(N)cc3)c2)[nH]1 | 24 | 17 | – |
| CCC(=O)Nc1ccc(C(=O)Nc2ccc(Nc3cc(-c4c(-c5ccc(F)cc5)nc(SC)n4C)ccn3)cc2)cc1 | 27 | 17 | – |
| CCC(=O)Nc1cccc(C(=O)Nc2cccc(Nc3cc(-c4c(-c5ccc(F)cc5)nc(SC)n4C)ccn3)c2)c1 | 175 | 241 | – |
| C=CC(=O)Nc1ccc(C(=O)Nc2ccc(Nc3cc(-c4c(-c5ccc(F)cc5)nc(SC)n4C)ccn3)c(C)c2)cc1 | 8 | 35 | – |
| CCC(=O)Nc1cccc(C(=O)Nc2ccc(Nc3cc(-c4[nH]c(SC)nc4-c4ccc(F)cc4)ccn3)cc2)c1 | 2 | 4 | – |
| CCC(=O)Nc1cccc(C(=O)Nc2ccc(Nc3cc(-c4c(-c5ccc(F)cc5)nc(SC)n4C)ccn3)cc2)c1C | 17 | 38 | – |
| CSc1nc(-c2ccc(F)cc2)c(-c2ccnc(Nc3ccc(NC(=O)c4cccc(N)c4)cc3)c2)n1C | 30 | 149 | – |
| C=CC(=O)Nc1cccc(C(=O)Nc2ccc(Nc3cc(-c4c(-c5ccc(F)cc5)nc(SC)n4C)ccn3)c(C)c2)c1 | 2 | 3 | – |
